Laboratory results from ChEMBL document CHEMBL4270599, “Synthesis of a 3'-C-ethynyl-β-d-ribofuranose purine nucleoside library: Discovery of C7-deazapurine analogs as potent antiproliferative nucleosides” (Eur J Med Chem, 2018).

How the values were obtained:
OVCAR-4 = test: Growth inhibition of human OVCAR4 cells assessed as cell growth at 10^-7 M incubated for 48 hrs by sulforhodamine B assay relative to control; format: functional; conditions: OVCAR-4, 48 h, read-out: Activity
COLO 205 = test: Growth inhibition of human COLO205 cells assessed as cell growth at 10^-8 M incubated for 48 hrs by sulforhodamine B assay relative to control; format: functional; conditions: COLO 205, 48 h, read-out: Activity
SK-OV-3 = test: Growth inhibition of human SKOV3 cells assessed as cell growth at 10^-7 M incubated for 48 hrs by sulforhodamine B assay relative to control; format: functional; conditions: SK-OV-3, 48 h, read-out: Activity
OVCAR-5 = test: Growth inhibition of human OVCAR5 cells assessed as cell growth at 10^-7 M incubated for 48 hrs by sulforhodamine B assay relative to control; format: functional; conditions: OVCAR-5, 48 h, read-out: Activity
HCT-116 = test: Growth inhibition of human HCT116 cells assessed as cell growth at 10^-7 M incubated for 48 hrs by sulforhodamine B assay relative to control; format: functional; conditions: HCT-116, 48 h, read-out: Activity
HOP-92 = test: Growth inhibition of human HOP92 cells assessed as cell growth at 10^-6 M incubated for 48 hrs by sulforhodamine B assay relative to control; format: functional; conditions: HOP-92, 48 h, read-out: Activity
786-0 = test: Growth inhibition of human 786-0 cells assessed as cell growth at 10^-8 M incubated for 48 hrs by sulforhodamine B assay relative to control; format: functional; conditions: 786-0, 48 h, read-out: Activity
NCI-H23 = test: Cytotoxicity against human NCI-H23 cells after 48 hrs by SRB assay; format: functional; conditions: NCI-H23, 48 h; for GI50: read-out: GI50; for TGI: read-out: TGI; for CC50: read-out: pLC50 (the source's name) (converted)
DU-145 = test: Growth inhibition of human DU145 cells assessed as cell growth at 10^-5 M incubated for 48 hrs by sulforhodamine B assay relative to control; format: functional; conditions: DU-145, 48 h, read-out: Activity
HT-29 [1] = test: Growth inhibition of human HT-29 cells assessed as cell growth at 10^-7 M incubated for 48 hrs by sulforhodamine B assay relative to control; format: functional; conditions: HT-29, 48 h, read-out: Activity
[2] = Antiproliferative activity against HMVEC-d cells after 4 days by Coulter counter method; format: cell-based; conditions: Homo sapiens, 96 h
In short: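 Primary HUVEC, primary HMVEC-d and the HMEC-1 line seeded at 20,000 cells/well in gelatin-coated plates in EC growth medium (EGM2). After overnight incubation, 5-fold compound dilutions added. Cells proliferated four days with compound, then trypsinized and counted by Coulter counter to derive IC₅₀.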

HCT-15 = test: Growth inhibition of human HCT15 cells assessed as cell growth at 10^-8 M incubated for 48 hrs by sulforhodamine B assay relative to control; format: functional; conditions: HCT-15, 48 h, read-out: Activity
OVCAR-3 = test: Growth inhibition of human OVCAR3 cells assessed as cell growth at 10^-8 M incubated for 48 hrs by sulforhodamine B assay relative to control; format: functional; conditions: OVCAR-3, 48 h, read-out: Activity
UACC-257 [3] = test: Growth inhibition of human UACC257 cells assessed as cell growth at 10^-8 M incubated for 48 hrs by sulforhodamine B assay relative to control; format: functional; conditions: UACC-257, 48 h, read-out: Activity
MCF7 = test: Growth inhibition of human MCF7 cells assessed as cell growth at 10^-8 M incubated for 48 hrs by sulforhodamine B assay relative to control; format: functional; conditions: MCF7, 48 h, read-out: Activity
SR = test: Growth inhibition of human SR cells assessed as cell growth at 10^-4 M incubated for 48 hrs by sulforhodamine B assay relative to control; format: functional; conditions: read-out: Activity
SK-MEL-5 = test: Cytotoxicity against human SK-MEL-5 cells after 48 hrs by SRB assay; format: functional; conditions: SK-MEL-5, 48 h; for GI50: read-out: GI50; for TGI: read-out: TGI
BT-549 = test: Growth inhibition of human BT549 cells assessed as cell growth at 10^-7 M incubated for 48 hrs by sulforhodamine B assay relative to control; format: functional; conditions: BT-549, 48 h, read-out: Activity
KM12 = test: Growth inhibition of human KM12 cells assessed as cell growth at 10^-7 M incubated for 48 hrs by sulforhodamine B assay relative to control; format: functional; conditions: KM12, 48 h, read-out: Activity
HOP-62 = test: Growth inhibition of human HOP62 cells assessed as cell growth at 10^-7 M incubated for 48 hrs by sulforhodamine B assay relative to control; format: functional; conditions: HOP-62, 48 h, read-out: Activity
NCI-H460 = test: Growth inhibition of human NCI-H460 cells assessed as cell growth at 10^-8 M incubated for 48 hrs by sulforhodamine B assay relative to control; format: functional; conditions: NCI-H460, 48 h, read-out: Activity
K562 = test: Growth inhibition of human K562 cells assessed as cell growth at 10^-7 M incubated for 48 hrs by sulforhodamine B assay relative to control; format: functional; conditions: K562, 48 h, read-out: Activity
ACHN = test: Growth inhibition of human ACHN cells assessed as cell growth at 10^-8 M incubated for 48 hrs by sulforhodamine B assay relative to control; format: functional; conditions: read-out: Activity
SK-MEL-28 = test: Growth inhibition of human SK-MEL-28 cells assessed as cell growth at 10^-8 M incubated for 48 hrs by sulforhodamine B assay relative to control; format: functional; conditions: SK-MEL-28, 48 h, read-out: Activity
HT-29 [4] = test: Cytotoxicity against human HT-29 cells after 48 hrs by SRB assay; format: functional; conditions: HT-29, 48 h; for GI50: read-out: GI50; for CC50: read-out: LC50 (the source's name)
IGROV-1 = test: Cytotoxicity against human IGROV1 cells after 48 hrs by SRB assay; format: functional; conditions: IGROV-1, 48 h; for GI50: read-out: GI50
SN12C = test: Cytotoxicity against human SN12C cells after 48 hrs by SRB assay; format: functional; conditions: for GI50: read-out: GI50; for CC50: read-out: LC50 (the source's name)
UACC-257 [5] = test: Cytotoxicity against human UACC257 cells after 48 hrs by SRB assay; format: functional; conditions: UACC-257, 48 h; for GI50: read-out: GI50; for CC50: read-out: LC50 (the source's name); for TGI: read-out: TGI
SW-620 = test: Growth inhibition of human SW620 cells assessed as cell growth at 10^-6 M incubated for 48 hrs by sulforhodamine B assay relative to control; format: functional; conditions: SW-620, 48 h, read-out: Activity
U-251 = test: Growth inhibition of human U251 cells assessed as cell growth at 10^-7 M incubated for 48 hrs by sulforhodamine B assay relative to control; format: functional; conditions: U-251, 48 h, read-out: Activity
[6] = read-out: LC50 (the source's name)

Compound: C#C[C@@]1(O)[C@@H](CO)O[C@@H](n2cc(Cl)c3c(N)ncnc32)[C@@H]1O
- growth at 0.1 µM (OVCAR-4): 89 to 95%
- growth at 0.01 µM (COLO 205): 93 to 96%
- growth at 0.1 µM (SK-OV-3): 56 to 72%
- growth at 0.1 µM (OVCAR-5): 72 to 102%
- growth at 0.1 µM (HCT-116): 4 to 5%
- growth at 1 µM (HOP-92): 27 to 31%
- growth at 0.01 µM (786-0): 80 to 82%
- GI50 (NCI-H23): 173 to 213 nM
- TGI (NCI-H23): 716 to 1280 nM
- CC50 (NCI-H23): > 100 µM
- growth at 10 µM (DU-145): 1 to 2%
- growth at 0.1 µM (HT-29 [1]): 18 to 38%
- IC50 [2]: < 1.28 nM
- growth at 0.01 µM (HCT-15): 78 to 80%
- growth at 0.01 µM (OVCAR-3): 97 to 101%
- growth at 0.01 µM (UACC-257 [3]): 87 to 100%
- growth at 0.01 µM (MCF7): 67 to 75%
- growth at 100 µM (SR): 2 to 5%
- GI50 (SK-MEL-5): 109 to 140 nM
- TGI (SK-MEL-5): 268 to 343 nM
- growth at 0.1 µM (BT-549): 86 to 90%
- growth at 0.1 µM (KM12): 55 to 60%
- growth at 0.1 µM (HOP-62): 74 to 86%
- growth at 0.01 µM (NCI-H460): 45 to 96%
- growth at 0.1 µM (K562): 45 to 55%
- growth at 0.01 µM (ACHN): 95%
- growth at 0.01 µM (SK-MEL-28): 94%
- GI50 (HT-29 [4]): 32.2 to 59.1 nM
- CC50 (HT-29 [4]): > 100 µM
- TGI (HT-29 [4]; read-out: TGI): 0.747 to 100 µM
- GI50 (IGROV-1): 123 to 145 nM
- CC50 (IGROV-1; [6]): > 100 µM
- TGI (IGROV-1; read-out: TGI): 475 nM
- TGI (IGROV-1; read-out: pTGI (converted)): 479 nM
- GI50 (SN12C): 113 to 230 nM
- CC50 (SN12C): > 100 µM
- GI50 (UACC-257 [5]): 270 to 446 nM
- CC50 (UACC-257 [5]): > 100 µM
- TGI (UACC-257 [5]): 63.8 to 100 µM
- growth at 1 µM (SW-620): 2 to 7%

Compound: C#C[C@@]1(O)[C@@H](CO)O[C@@H](n2cc(Br)c3c(N)ncnc32)[C@@H]1O
- growth at 0.1 µM (OVCAR-4): 78 to 89%
- growth at 0.01 µM (COLO 205): 95 to 97%
- growth at 0.1 µM (SK-OV-3): 28 to 62%
- growth at 0.1 µM (OVCAR-5): 62 to 97%
- growth at 0.1 µM (HCT-116): 2 to 12%
- growth at 0.1 µM (U-251): 2 to 11%
- growth at 0.01 µM (786-0): 86 to 91%
- GI50 (NCI-H23): 162 to 225 nM
- TGI (NCI-H23): 1930 to 4210 nM
- CC50 (NCI-H23): > 100 µM
- growth at 10 µM (DU-145): 7 to 10%
- growth at 0.1 µM (HT-29 [1]): 10 to 35%
- IC50 [2]: 1.9 nM
- growth at 0.01 µM (HCT-15): 80 to 84%
- growth at 0.01 µM (OVCAR-3): 99 to 101%
- growth at 0.01 µM (UACC-257 [3]): 87 to 100%
- growth at 0.01 µM (MCF7): 60 to 74%
- growth at 100 µM (SR): 2 to 6%
- GI50 (SK-MEL-5): 47.8 to 239 nM
- CC50 (SK-MEL-5; [6]): 6.24 to 100 µM
- TGI (SK-MEL-5): 522 to 7180 nM
- growth at 0.1 µM (BT-549): 65 to 84%
- growth at 0.1 µM (KM12): 49 to 53%
- growth at 0.1 µM (HOP-62): 68 to 86%
- growth at 0.01 µM (NCI-H460): 63 to 104%
- growth at 0.1 µM (K562): 27 to 48%
- growth at 0.01 µM (ACHN): 97%
- growth at 0.01 µM (SK-MEL-28): 93 to 96%
- GI50 (HT-29 [4]): 25.8 to 55.9 nM
- CC50 (HT-29 [4]): > 100 µM
- TGI (HT-29 [4]; read-out: TGI): > 100 µM
- TGI (HT-29 [4]; read-out: pTGI (converted)): > 100 µM
- GI50 (IGROV-1): 27.8 to 69.9 nM
- TGI (IGROV-1; read-out: TGI): 485 nM
- CC50 (IGROV-1; read-out: pLC50 (the source's name) (converted)): > 100 µM
- TGI (IGROV-1; read-out: pTGI (converted)): 490 nM
- GI50 (SN12C): 37.7 to 218 nM
- CC50 (SN12C): > 100 µM
- TGI (SN12C; read-out: TGI): > 100 µM
- TGI (SN12C; read-out: pTGI (converted)): > 100 µM
- GI50 (UACC-257 [5]): 2820 to 5900 nM
- CC50 (UACC-257 [5]): > 100 µM
- TGI (UACC-257 [5]): 49.2 to 77 µM
- growth at 1 µM (SW-620): 4 to 9%
